Results reported in paper PMC6605684 (The Journal of General Physiology, 2019).
Several values for one entry are separate records, joined by “and”; a condition that tells them apart may be missing. Equal entries are not always repeated.

Key:
[1] = biological target: WT zCFTR (zWT) (Danio rerio, UniProt Q1LX78); experiment: Inside-out patch-clamp of CFTR currents in transfected CHO cells; type: cell-based, zebrafish; conditions: EC50 for GLPG1837, dose–response
In short: (§1)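 CFTR construct and GFP plasmid cotransfected into CHO cells, held at 27°C for 2–6 d. Inside-out patches at room temperature, −30 mV, NMDG-Cl solutions at pH 7.4. Channels preactivated with 25 IU PKA plus 2 mM MgATP, then test compound (max 40 µM) applied in 2 mM ATP. ATP-subtracted steady-state currents normalized to the 3 µM response in the same patch. Hill fit with base 0 and maximum 1; EC50 ± SD of fit; 3–7 patches per point.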

[2] = biological target: Y304F-CFTR (Homo sapiens, UniProt P13569, Y304F); experiment: as above; type: cell-based
In short: as §1

[3] = biological target: S364A-CFTR (Homo sapiens, UniProt P13569, S364A); experiment: as above; type: cell-based
In short: as §1

[4] = biological target: WT-CFTR (Homo sapiens, UniProt P13569); experiment: as above; type: cell-based
In short: as §1

[5] = biological target: S263A-CFTR (Homo sapiens, UniProt P13569, S263A); experiment: as above; type: cell-based
In short: as §1

[6] = biological target: G551D-CFTR (Homo sapiens, UniProt P13569, G551D); conditions: ref Yeh et al., 2017, cited from earlier work
[7] = biological target: R347S-CFTR (ΔR-CFTR background) (Homo sapiens, UniProt P13569, R347S); experiment: Inside-out patch-clamp of CFTR currents in transfected CHO cells; type: cell-based; conditions: pH 7.4
In short: (§2)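 Channels in ATP exposed to test compound at pH 7.4; percent change of mean current scored. Perfusate then switched to pH 5.5, with or without prior compound exposure at pH 7.4. Fold increase taken as peak current at pH 5.5 divided by mean current at pH 7.4.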

[8] = biological target: WT-mCFTR (Mus musculus, UniProt P26361); experiment: Inside-out patch-clamp of CFTR currents in transfected CHO cells; type: cell-based; conditions: 2 mM ATP
In short: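 Mouse CFTR expressed in CHO cells; inside-out patches. Phosphorylated channels opened by 2 mM ATP before the potentiator was applied (one potentiator at 200 nM). 5 µM CFTRinh-172 added at the end of each recording for baseline.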

[9] = biological target: F229A-CFTR (Homo sapiens, UniProt P13569, F229A); experiment: Inside-out patch-clamp of CFTR currents in transfected CHO cells; type: cell-based
Chain of F229A-CFTR (P13569 whole entry F229A): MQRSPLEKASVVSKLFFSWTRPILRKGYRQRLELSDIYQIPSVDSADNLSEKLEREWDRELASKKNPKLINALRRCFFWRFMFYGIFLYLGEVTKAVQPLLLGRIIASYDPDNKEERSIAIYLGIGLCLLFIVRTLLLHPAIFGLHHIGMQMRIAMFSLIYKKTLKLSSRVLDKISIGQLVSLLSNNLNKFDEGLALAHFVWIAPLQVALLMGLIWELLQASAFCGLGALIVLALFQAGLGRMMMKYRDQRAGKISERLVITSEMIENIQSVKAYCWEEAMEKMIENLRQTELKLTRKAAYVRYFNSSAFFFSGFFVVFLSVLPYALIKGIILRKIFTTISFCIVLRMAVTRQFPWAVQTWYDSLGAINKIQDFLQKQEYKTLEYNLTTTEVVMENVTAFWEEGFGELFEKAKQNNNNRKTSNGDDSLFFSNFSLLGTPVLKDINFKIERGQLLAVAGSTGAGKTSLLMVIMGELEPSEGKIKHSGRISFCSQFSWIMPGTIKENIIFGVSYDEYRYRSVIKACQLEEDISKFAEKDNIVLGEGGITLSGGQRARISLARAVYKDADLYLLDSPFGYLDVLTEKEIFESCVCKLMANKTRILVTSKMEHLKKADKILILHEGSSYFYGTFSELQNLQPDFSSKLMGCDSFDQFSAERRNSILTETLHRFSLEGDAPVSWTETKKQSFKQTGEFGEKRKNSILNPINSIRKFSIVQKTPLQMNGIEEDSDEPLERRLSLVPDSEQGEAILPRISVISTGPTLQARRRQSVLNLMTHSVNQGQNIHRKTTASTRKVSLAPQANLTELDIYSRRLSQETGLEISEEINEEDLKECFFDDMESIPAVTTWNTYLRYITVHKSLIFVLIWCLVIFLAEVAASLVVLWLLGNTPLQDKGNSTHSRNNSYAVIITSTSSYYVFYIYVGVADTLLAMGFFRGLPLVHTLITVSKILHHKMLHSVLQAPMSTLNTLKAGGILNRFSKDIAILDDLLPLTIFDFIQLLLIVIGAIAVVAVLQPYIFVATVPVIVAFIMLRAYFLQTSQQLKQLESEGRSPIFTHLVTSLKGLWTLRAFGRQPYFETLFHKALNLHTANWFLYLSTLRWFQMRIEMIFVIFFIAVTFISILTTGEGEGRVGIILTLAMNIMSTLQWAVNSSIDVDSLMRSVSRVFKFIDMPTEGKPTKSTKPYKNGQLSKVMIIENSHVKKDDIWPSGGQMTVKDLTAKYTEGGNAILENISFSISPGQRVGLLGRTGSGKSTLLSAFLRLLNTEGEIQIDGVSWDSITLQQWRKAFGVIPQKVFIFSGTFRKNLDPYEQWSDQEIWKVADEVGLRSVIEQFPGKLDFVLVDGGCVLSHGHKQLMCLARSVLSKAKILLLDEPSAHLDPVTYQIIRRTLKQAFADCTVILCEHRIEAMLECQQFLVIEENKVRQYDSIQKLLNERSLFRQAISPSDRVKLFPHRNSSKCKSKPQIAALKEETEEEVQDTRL
In short: as §1

[10] = biological target: S1141R/G551D-CFTR (Homo sapiens, UniProt P13569, G551D/S1141R); experiment: as above; type: cell-based
In short: as §1

[11] = biological target: D924A-CFTR (Homo sapiens, UniProt P13569, D924A); experiment: Inside-out patch-clamp of CFTR currents in transfected CHO cells; type: cell-based
In short: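 No macroscopic currents were obtained, so single-channel recordings were used: less plasmid, recorded within 2 d, 4–5 MΩ pipettes, patch held at −50 mV. Channels activated with PKA plus ATP, then PKA removed in 2 mM ATP. Activity at 3 and 20 µM test compound compared with basal activity in 2 mM ATP.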

[12] = biological target: Y304A-CFTR (Homo sapiens, UniProt P13569, Y304A); experiment: Inside-out patch-clamp of CFTR currents in transfected CHO cells; type: cell-based
Chain of Y304A-CFTR (P13569 whole entry Y304A, the tested form may be a part): as the sequence (P13569 whole entry F229A) above, with A229F, Y304A counted along it
In short: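 Relaxation assay: PKA-preactivated channels in 2 mM ATP at −30 mV exposed to test compound through a fast three-barrel perfusion system (dead time ∼30 ms). Current decay after sudden removal of 3 µM compound fitted with a single exponential to give relaxation time constant τ.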

[13] = biological target: R347D-CFTR (ΔR-CFTR background) (Homo sapiens, UniProt P13569, R347D); experiment: Inside-out patch-clamp of CFTR currents in transfected CHO cells; type: cell-based; conditions: pH 7.4
In short: as §2

[14] = biological target: N1138Y/G551D-CFTR (Homo sapiens, UniProt P13569, G551D/N1138Y); experiment: Inside-out patch-clamp of CFTR currents in transfected CHO cells; type: cell-based
In short: as §1

[15] = biological target: F312A-CFTR (Homo sapiens, UniProt P13569, F312A); experiment: Inside-out patch-clamp of CFTR currents in transfected CHO cells; type: cell-based; conditions: for ΔΔG: vs WT
[16] = biological target: K190A-CFTR (Homo sapiens, UniProt P13569, K190A); experiment: Inside-out patch-clamp of CFTR currents in transfected CHO cells; type: cell-based
Chain of K190A-CFTR (P13569 whole entry K190A): as the sequence (P13569 whole entry F229A) above, with K190A, A229F counted along it
In short: as §1

[17] = biological target: F931A-CFTR (Homo sapiens, UniProt P13569, F931A); experiment: as above; type: cell-based
In short: as §1

[18] = CHO, read-out: Efficacy (% increase) of currents by GLPG1837

SMILES: CC1(C)Cc2c(sc(NC(=O)c3ccn[nH]3)c2C(N)=O)C(C)(C)O1 [GLPG1837, N-(3-carbamoyl-5,5,7,7-tetramethyl-5,7-dihydro-4H-thieno[2,3-c]pyran-2-yl)-lH-pyrazole-5-carboxamide]
- EC50 [1]: 3900 ± 1700 nM
- EC50 [2]: 2280 ± 340 nM
- Emax [2, 18]: 82 ± 12%
- ΔΔG ([2]; GLPG1837, vs WT): -1.29 kcal/mol
- Relaxation time constant upon removal of GLPG1837 ([2]; mean, n = 5): 5.5 ± 1.3
- EC50 [3]: 180 ± 10 nM
- Emax [3, 18]: 126 ± 5%
- EC50 [4]: 260 ± 40 nM
- Hill coefficient of the GLPG1837 effect [4]: ≈ 1
- Emax [4, 18]: 115%
- Saturating concentration of GLPG1837 ([4]; continuous presence of ATP): 3 µM
- EC50 [5]: 270 ± 50 nM
- Emax [5, 18]: 148 ± 18%
- ΔΔG ([5]; GLPG1837, vs WT): -0.022 kcal/mol
- Maximal fold increase of currents by GLPG1837 relative to WT-CFTR ([6]; greater than WT-CFTR): 20 fold
- Apparent affinity for GLPG1837 relative to WT-CFTR ([6]; lower than on WT-CFTR): 10 fold
- Effect of GLPG1837 on currents [7]: no effect
- Potentiation of currents by GLPG1837 [8]: does not potentiate
- EC50 [9]: 460 ± 70 nM
- Emax [9, 18]: 135 ± 26%
- ΔΔG ([9]; GLPG1837, vs WT): -0.337 kcal/mol
- EC50 [10]: 510 ± 130 nM
- ΔΔG ([10]; GLPG1837, vs G551D): 0.863 kcal/mol
- Decrease of apparent affinity for GLPG1837 vs WT-CFTR [11]: ≥ 10 fold
- EC50 [11]: > 3000 nM
- Potentiating effect of GLPG1837 ([11]; 3 µM GLPG1837, microscopic recording): barely discerned any potentiating effects
- ΔΔG ([11]; GLPG1837, −RTln(EC50 mutant/EC50 WT)): <-1.45 kcal/mol
- EC50 [12]: > 3000 nM
- Emax [12, 18]: > 80%
- ΔΔG ([12]; GLPG1837, vs WT): <-1.45 kcal/mol
- Relaxation time constant upon removal of GLPG1837 ([12]; mean, n = 5): 3.6 ± 1.0 s and < 5 s
- Effect of GLPG1837 on currents [13]: no effect
- EC50 [14]: 400 ± 100 nM
- ΔΔG ([14]; GLPG1837, vs G551D): 1.01 kcal/mol
- Emax ([15]; CHO, read-out: Efficacy (% increase) of currents by GLPG1837, 30 µM ATP): 105 ± 12%
- EC50 ([15]; EC50 for GLPG1837, 30 µM ATP (Po ∼0.35)): 1300 ± 260 nM
- EC50 ([15]; EC50 for GLPG1837, 2 mM ATP): 400 ± 130 nM
- ΔΔG ([15]; GLPG1837, 30 µM ATP): -0.954 kcal/mol
- ΔΔG ([15]; GLPG1837, 2 mM ATP): -0.256 kcal/mol
- EC50 [16]: 80 ± 10 nM
- Emax [16, 18]: 61 ± 12%
- ΔΔG ([16]; GLPG1837, vs WT): 0.698 kcal/mol
- EC50 [17]: 1140 ± 260 nM
- Emax [17, 18]: 83 ± 12%
